Screening results deposited in PubChem BioAssay by several laboratories.
Rows were chosen to be rich in hits. Some 1.6% of all compounds tested hit in one or more screens of this group.
RBBP9 inhibitor: blocks human serine hydrolase RBBP9; O75884; recombinant RBBP9, FP-Rh probe fluorescence polarization; inhibition, % at 7.94 µM; 220,000 tested, 0.2% active;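 active means inhibition above the campaign mean of all tested compounds plus 3 SD, cut at about 14% in these data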
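Material: RBBP9 protein. Amount: RBBP9 at 2.5 µM in dispensed solution, before mixing. Schedule: 30 min then 45 min, 25 °C. Medium: Tris buffer pH 8.0, NaCl, Pluronic. Measured by: fluorescence polarization. Measure: percent inhibition from mP, scaled between DMSO and no-protein wells. Replication: one well per compound.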
TCR CD3 inh: human TCR-CD3 binding inhibition | TAMRA-labeled TCR probe fluorescence, biochemical | inhibition, % at 9.4 µM | 360,000 tested, 0.37% active | AID 651800; in the data active means inhibition above about 19%;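 further: recombinant mutant TCR 2C K166C tagged with TAMRA read by polarization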
PABP FP inh: PABP-poly(A) binding inhibition | 290,000 tested, 1% active | calls only at 35 µM | PABP-poly(A) RNA binding, fluorescence polarization | AID 2014;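 further: calls also rest on retests at 20 µM and on dose response follow-up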
Target sequence (P11940 whole entry, looked up): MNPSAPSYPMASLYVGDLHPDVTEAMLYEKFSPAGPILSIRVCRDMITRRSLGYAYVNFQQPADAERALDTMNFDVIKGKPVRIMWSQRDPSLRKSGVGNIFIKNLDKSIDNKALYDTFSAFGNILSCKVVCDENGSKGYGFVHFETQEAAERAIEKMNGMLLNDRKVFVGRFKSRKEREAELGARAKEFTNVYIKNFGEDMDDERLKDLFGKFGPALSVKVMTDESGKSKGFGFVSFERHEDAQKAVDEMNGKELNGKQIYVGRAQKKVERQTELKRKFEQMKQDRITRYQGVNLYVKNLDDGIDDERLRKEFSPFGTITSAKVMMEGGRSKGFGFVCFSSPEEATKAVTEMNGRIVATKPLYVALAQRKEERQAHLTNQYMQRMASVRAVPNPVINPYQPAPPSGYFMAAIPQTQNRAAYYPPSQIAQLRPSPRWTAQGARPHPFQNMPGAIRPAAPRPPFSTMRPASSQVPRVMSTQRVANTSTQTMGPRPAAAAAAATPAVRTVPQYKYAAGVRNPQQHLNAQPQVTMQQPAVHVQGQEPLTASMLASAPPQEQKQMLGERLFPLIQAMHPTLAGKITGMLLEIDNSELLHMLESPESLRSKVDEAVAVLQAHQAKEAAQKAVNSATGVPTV
MLLE-PAM2 inh: blocks PAM2 peptide binding to the PABP1 MLLE domain. P11940. GST-MLLE / FITC-PAM2 fluorescence polarization. inhibition, % at 20 µM. 360,000 tested, 0.36% active. AID 588489; in the data active means inhibition above about 35%, passing the limit was not always enough
eIF4H inh: inhibitors of RNA binding by human eIF4H; Q15056; eIF4H fluorescence polarization binding assay; inhibition, % at 35 µM; 290,000 tested, 0.94% active; AID 2012;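 further: calls also rest on retests at 20 µM and on dose response follow-up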
RBBP9 inh conf: human RBBP9 inhibition, confirmation | 410 tested, 36% active | inhibition, % at 7.94 µM | AID 1537 | recombinant RBBP9, FP-Rh probe fluorescence polarization | shares compounds with RBBP9 inhibitor;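 active means inhibition above the hit cutoff derived for the primary screen, cut at about 15% in these data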
BSA probe FL: BSA probe counter-screen for TCR-CD3 inhibitors. shares compounds with TCR CD3 inh. inhibition, % at 9.4 µM. TAMRA-labeled BSA probe fluorescence counterscreen. 1,200 tested, 10% active. AID 652035; in the data active means inhibition above about 23%
TCR-CD3 inh conf: confirmation of human TCR-CD3 interaction inhibitors. AID 652036. 1,200 tested, 48% active. TAMRA-labeled TCR probe fluorescence binding assay. inhibition, % at 9.4 µM. shares compounds with TCR CD3 inh; in the data active means inhibition above about 19%
Numbers stand for hits; . = inactive; ? = inconclusive; / = not tested or not shown; + = active, no number; ! = not confirmed by another sample. Unless noted, how the calls were made is not given here.

SMILES	RBBP9 inhibitor	TCR CD3 inh	PABP FP inh	MLLE-PAM2 inh	eIF4H inh	RBBP9 inh conf	others
O=C(COC(=O)c1cc(S(=O)(=O)N2CCc3ccccc3C2)ccc1Cl)NCc1ccco1	.	.	.	.	.	/
CCC(C)Sc1cccc(-c2nc3cc(C)ccn3c2NC2CCCCC2)c1 (stereo not given)	/	25!	/	.	/	/	BSA probe FL=.;TCR-CD3 inh conf=.
COc1ccc(OCc2nn3c(-c4ccccn4)nnc3s2)cc1	15	.	.	.	.	.
CN1C(=O)/C(=C2\SC(=S)N(NC(=O)c3cccnc3)C2=O)c2ccccc21	/	.	.	.	.	/
C=CCN=c1scc(-c2ccco2)n1/N=C/c1ccc(O)c(O)c1O	48	21	+	.	92	84	BSA probe FL=.;TCR-CD3 inh conf=.
N#Cc1c(SCC(=O)Nc2nc3ccccc3s2)sc2c(O)cc(=O)[nH]c12	/	19.2	/	.	/	/	BSA probe FL=.;TCR-CD3 inh conf=.
CCN(C(=O)C1CCCCC1)c1nnc(-c2cccnc2)s1	14	.	.	.	.	.
C=CCN1C(=O)c2n[nH]c(C(C)C)c2C1c1ccc(C)cc1 (stereo not given)	/	.	/	/	/	/
O=C1c2ccccc2-c2onc3ccc(N4CCCC4)c1c23	46	111	.	.	?	16	BSA probe FL=186;TCR-CD3 inh conf=145
O=C(CN1CCCC1)OCCCC1CCCCC1	.	.	.	.	.	/
CN1OC[C@@H]2CN(C(=O)c3ccc(C#N)cc3)[C@H](c3cccc(Br)c3)C[C@@H]21	/	.	/	/	/	/
Oc1ccc(/C=N/NC(=S)Nc2cccnc2)c(O)c1O	42	83	+	.	87	52	BSA probe FL=.;TCR-CD3 inh conf=56
CCOC(=O)[C@@H]1CSCCS(=O)(=O)N1C(=O)[C@H](C)NC(=O)OC(C)(C)C	/	.	/	/	/	/
COc1ccc(-c2cc3ccccc3[nH]2)cc1	17	.	.	.	.	.
Cc1cc2nc3c(=O)[nH]c(=S)[nH]c3nc2cc1NC(=O)C(F)(F)F	/	70	?	.	?	/	BSA probe FL=.;TCR-CD3 inh conf=.
CCCCOc1[nH]c2nc(-c3ccco3)n(Cc3ccco3)c(=N)c2c1C#N	18	.	+	.	127	.
CC(C)C1/C(=N/O)CC(c2ccccc2)NC1c1ccccc1 (stereo not given)	15	.	.	.	.	.
N#CC1=C2SCN(c3ccccc3)CN2C(=O)CC1c1ccccc1Cl (stereo not given)	.	.	.	.	.	/
C=CCN1C[C@H](COC(=O)c2ccc(C)c(C)c2)Oc2cccc(F)c2S1(=O)=O	/	.	/	/	/	/
COc1cc(-c2nc3ccccn3c2/N=C/c2ccc(F)cc2)ccc1O	16	.	.	.	.	.
O=C(O)CCCCCN1C(=O)/C(=C\c2ccncc2)SC1=S	.	.	.	.	.	/
Cn1c(O)c(C=Nc2ccc(N3CCOCC3)cc2)c(=O)n(C)c1=S	.	.	.	.	?	/
CCn1c(CSc2nnc(-c3cccnc3)n2-c2ccccc2C)nc2cc(C(=O)O)ccc21	.	/	.	/	.	/
c1ccc(CSc2nnnn2-c2ccccc2)cc1	.	.	.	.	.	/
Cc1ccc(N2C(=O)C3C4C=CC(CNC(=S)Nc5ccc(Cl)cc5)(O4)C3C2=O)cc1 (stereo not given)	.	.	.	.	.	/
SMILES	RBBP9 inhibitor	TCR CD3 inh	PABP FP inh	MLLE-PAM2 inh	eIF4H inh	RBBP9 inh conf	others
COc1cccc(N2CCN(C(=O)c3[nH]c(C)c(C(C)=O)c3C)CC2)c1	.	.	.	.	.	/
COc1ccc(C2Nc3cccc4cccc(c34)N2)cc1	25	.	.	.	.	21
Cn1c(=O)c(NCCO)c2c3c(cccc31)C(=O)c1ccccc1-2	63	71	?	.	?	75	BSA probe FL=117;TCR-CD3 inh conf=80
CC(=O)c1sc2nc(-c3ccco3)ccc2c1N	21	24	+	.	91	35	BSA probe FL=.;TCR-CD3 inh conf=.
O=C(O)c1cccc(-c2ccc(/C=c3/sc4nc5ccccc5n4c3=O)o2)c1	.	.	.	.	.	/
CCCSc1nnc(NC(=O)CSc2sc3c(O)cc(=O)[nH]c3c2C#N)s1	/	30.8	+	.	72.0	/	BSA probe FL=.;TCR-CD3 inh conf=.
CCN(CC)Cc1c(O)c(Cl)cc2c3c(c(=O)oc12)CCCC3	.	22.4	.	.	.	/	BSA probe FL=.;TCR-CD3 inh conf=.
COc1cccc(CNc2ccc(N3CCCCC3)cc2)c1OC	14	.	.	.	.	17
CCN(CC)c1cccc(OC2=NS(=O)(=O)c3ccccc32)c1	19	53	.	.	58	16
Cc1nn(C(C)C(=O)O)c(=O)c2ccccc12 (stereo not given)	18	.	.	.	.	.
C[C@@H]1CN([C@@H](C)CO)C(=O)CCCn2cc(nn2)CO[C@H]1CN(C)C(=O)Nc1ccc(-c2cccs2)cc1	/	.	/	/	/	/
O=C(NCc1ccco1)C1CC(c2cccc([N+](=O)[O-])c2)=NO1 (stereo not given)	17	.	.	.	.	.
Cc1[nH]n(-c2ccccc2)c(=O)c1C(c1cccc([N+](=O)[O-])c1)c1c(C)[nH]n(-c2ccccc2)c1=O	.	.	.	.	.	/
NN1C(=O)/C(=C\c2ccco2)SC1=S	.	20	+	.	106	/	BSA probe FL=.;TCR-CD3 inh conf=.
O=C(c1cccc(Cl)c1)N1CCCc2ccccc21	/	28	.	.	.	/	BSA probe FL=28;TCR-CD3 inh conf=.
Oc1ccc(-c2csc(Nc3ncccn3)n2)cc1O	20	32	.	.	.	40	BSA probe FL=.;TCR-CD3 inh conf=.
COC1OC(COCc2ccccc2)C2OC(C)(C)OC2C1O (stereo not given)	/	.	/	/	/	/
COC(=O)[C@]12C[C@H](CC(=O)NCc3cccs3)C(=O)N(CCC3=CCCCC3)C1=C[C@H](C(C)(C)C)O[C@@H]2C	/	.	/	/	/	/
CCOC(=O)C1CCCN(C(=O)c2ccc(CS(=O)(=O)c3ccc(C)cc3)o2)C1 (stereo not given)	.	/	.	.	.	/
Cc1cc(N2CCNC[C@@H]2C)ccc1N1CCN(Cc2ccccc2)[C@@H](C)C1	/	.	/	/	/	/
Cc1cccc(NC(=S)NNC(=O)c2ccc(O)cc2O)c1C	.	52	.	.	.	/	BSA probe FL=.;TCR-CD3 inh conf=37
O=C(/C=C/c1cccs1)c1ccc(NC(=O)c2cccc(Br)c2)cc1	.	42.4	.	.	.	/	BSA probe FL=.;TCR-CD3 inh conf=.
Cc1ccccc1-c1ccc2c(c1)[C@@H]1C[C@H]3[C@@H](CN1CC2)[C@H](C)ON3C	/	.	/	/	/	/
Cc1cccc(NC(=O)CSc2nnc(-c3ccccc3)n2N)c1	.	24	.	.	.	/	BSA probe FL=.;TCR-CD3 inh conf=.
CC1(C)OC(C)(C)/C(=C/Nc2ccc(O)cc2)C1=O	20	33	.	.	.	.	BSA probe FL=.;TCR-CD3 inh conf=.
CCCCNc1cccc2c1S(=O)(=O)N[C@H](CC(C)C)CO2	/	.	/	/	/	/
O=C1c2ccccc2C(=O)N1/N=C/c1ccc(O)c(O)c1O	20	/	+	.	98	45
COc1ccc(OCCC(=O)OCC(=O)NCc2ccco2)cc1	.	.	.	.	.	/
COc1cc(/C=N/NC(=S)NC2CC3C=CC2C3)cc(OC)c1OC (stereo not given)	.	.	.	.	.	/
CN(c1cccnc1)c1ccc(NC(=O)Cc2c[nH]c3ccccc23)cc1-c1cccnc1F	/	.	/	/	/	/
